Values after ≈ are worked out from the molar mass of the structure shown. Where a SMILES comes first, the peptide text is derived from it.
Tests used:
Escherichia coli [1] = experiment: Antibacterial activity against Escherichia coli K99 measured after 24 hrs; type: functional
Method in brief: (§1)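 Broth microdilution adapted from NCCLS. Mid-log bacteria were diluted in MHB to a final (0.5–1) × 10^5 CFU mL−1. Peptides were serially diluted in 0.2% BSA and mixed with an equal volume of cells. After 24 h at 37 °C, MIC was read at A492 as the lowest concentration inhibiting 95% of growth. At least three independent experiments, each with three technical replicates.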

Escherichia coli [2] = experiment: Antibacterial activity against Escherichia coli UB1005 measured after 24 hrs; type: functional; method in brief: as §1
Candida albicans [3] = experiment: Antifungal activity against Candida albicans cgmcc2.2086 measured after 48 hrs in presence of NH4Cl by broth microdilution method; type: functional
Candida tropicalis = experiment: Antifungal activity against Candida tropicalis cgmcc2.1975 measured after 48 hrs by broth microdilution method; type: functional
Method in brief: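 Modified CLSI M27-A2 microdilution. Yeast colonies were diluted in MOPS-buffered RPMI 1640 to a final (0.5–1) × 10^3 CFU mL−1 and mixed with an equal volume of peptide serially diluted in 0.2% BSA. After 48 h at 28 °C, MIC was read at A492 as the lowest concentration inhibiting 95% of growth. At least three independent experiments, each with three technical replicates.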

Erythrocyte = experiment: Hemolytic activity in human RBC measured after 1 hr; type: ADME, cell-based
Method in brief: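 Fresh healthy-donor human erythrocytes at ~1% (v/v) in PBS pH 7.4, mixed 1:1 with peptide (1–128 µM), 1 h at 37 °C. After centrifugation at 1000×g, supernatant hemoglobin read at 576 nm. Untreated cells set 0% and 0.1% Triton X-100 set 100%. MHC defined as the concentration giving >10% hemolysis. Three or more independent experiments, triplicates.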

Staphylococcus aureus [4] = experiment: Antibacterial activity against Staphylococcus aureus ATCC 29213 measured after 18 to 24 hrs in presence of NaCl; type: functional
Escherichia coli [5] = experiment: Antibacterial activity against Escherichia coli ATCC 25922 measured after 18 to 24 hrs in presence of NaCl; type: functional
[6] = Cytotoxicity against mouse RAW264.7 cells assessed as cell viability at 2 to 64 uM measured after 18 to 24 hrs by MTT assay relative to control; type: cell-based; conditions: RAW264.7 cells, read-out: Activity
Method in brief: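 MTT assay: RAW264.7 cells seeded at 1.0–2.0×10^4 per well and exposed to peptide (2–64 µM) for 18–24 h at 37 °C in 5% CO2. MTT (0.5 mg/mL) added for 4 h, formazan dissolved in DMSO, read at 570 nm. At least three independent experiments with triplicate wells.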

Staphylococcus aureus [7] = experiment: Antibacterial activity against Staphylococcus aureus ATCC 29213 measured after 24 hrs; type: functional
Method in brief: (§2)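 Broth microdilution modified from NCCLS. Mid-log bacteria at (0.5–1) × 10^5 CFU mL−1 in MHB, mixed with peptides serially diluted in 0.2% BSA. Incubated 24 h at 37 °C, read at A492. MIC taken as lowest concentration giving 95% growth inhibition. At least three independent experiments, each with three technical replicates.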

[8] = Antibacterial activity against Salmonella pullorum ATCC 7913 measured after 24 hrs; type: functional, Salmonella enterica subsp. enterica serovar Pullorum; conditions: Salmonella enterica, ATCC 7913, 24 h; method in brief: as §1
[9] = Conformational stability in 50% trifluoro-ethyl alcohol assessed as alpha-helical structural propensity by measuring absorption spectra at minimum dichroic band at 35 uM by CD spectra analysis; type: physicochemical
Method in brief: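 CD spectra from 190 to 250 nm of peptide at 35 μM in 10 mM PBS, 30 mM SDS micelles or 50% TFE, recorded in a 1.0-mm quartz cell. Ellipticity was converted to mean residue ellipticity. Three independent scans, each averaged over more than 3 runs.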

[10] = Therapeutic index, ratio of MHC10 for hemolytic activity in human RBC to MIC95 against Escherichia coli ATCC 25922; type: toxicity; conditions: human red blood cells (erythrocytes), pooled result: one value given for 9 cell lines, strains, targets or settings, read-out: TI
Method in brief: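 Therapeutic index = MHC divided by MIC. MHC is the lowest concentration giving >10% lysis of human RBC (1 h, 37 °C, 1-128 µM, A576). MIC is 95% growth inhibition by broth microdilution: bacteria in MHB 24 h at 37 °C; Candida in MOPS-buffered RPMI 1640 at (0.5–1) × 10^3 CFU mL−1, 48 h at 28 °C.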

Staphylococcus aureus [11] = experiment: Antibacterial activity against Staphylococcus aureus ATCC 25923 measured after 24 hrs; type: functional; method in brief: as §2
Staphylococcus aureus [12] = experiment: Antibacterial activity against Staphylococcus aureus ATCC 29213 measured after 18 to 24 hrs in presence of CaCl2; type: functional
Escherichia coli [13] = experiment: Antibacterial activity against Escherichia coli ATCC 25922 measured after 18 to 24 hrs in presence of FeCl3; type: functional
Candida albicans [14] = experiment: Antifungal activity against Candida albicans cgmcc2.2086 measured after 48 hrs in presence of ZnCl by broth microdilution method; type: functional
Escherichia coli [15] = experiment: Antibacterial activity against Escherichia coli ATCC 25922 measured after 18 to 24 hrs in presence of MgCl2; type: functional
Pseudomonas aeruginosa = experiment: Antibacterial activity against Pseudomonas aeruginosa ATCC 27853 measured after 24 hrs; type: functional; method in brief: as §1
Candida albicans [16] = experiment: Antifungal activity against Candida albicans cgmcc2.2086 measured after 48 hrs in presence of KCl by broth microdilution method; type: functional
Staphylococcus aureus [17] = experiment: Antibacterial activity against Staphylococcus aureus ATCC 29213 measured after 18 to 24 hrs in presence of FeCl3; type: functional
Escherichia coli [18] = experiment: Bactericidal activity against Escherichia coli K99 incubated for 24 hrs followed by replating on agar plate and measured after overnight incubation; type: functional; conditions: for MBC: K99, 24 h, read-out: MBC>99.9
Method in brief: (§3)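 Mid-log bacteria diluted in MHB to (0.5–1) × 10^5 CFU/mL and mixed 1:1 with peptide serially diluted in 0.2% BSA. After 24 h at 37 °C, 50 μL of each mixture was plated on agar and incubated overnight. MBC taken as the lowest concentration killing >99.9% of cells. At least three independent experiments, each with three technical replicates.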

Salmonella typhimurium = experiment: Bactericidal activity against Salmonella typhimurium ATCC 14028 incubated for 24 hrs followed by replating on agar plate and measured after overnight incubation; type: functional, Salmonella enterica subsp. enterica serovar Typhimurium; conditions: for MBC: Salmonella enterica, ATCC 14028, 24 h, read-out: MBC>99.9; method in brief: as §3
Staphylococcus aureus [19] = experiment: Bactericidal activity against methicillin-resistant Staphylococcus aureus ATCC 43300 incubated for 24 hrs followed by replating on agar plate and measured after overnight incubation; type: functional
Method in brief: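 After the 24 h, 37 °C MHB microdilution MIC assay, 50 μL from each well was plated on agar and incubated overnight. MBC taken as lowest peptide concentration killing >99.9% of cells. At least three independent experiments, each with three technical replicates.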

[20] = tested on: Staphylococcus epidermidis; experiment: Bactericidal activity against Staphylococcus epidermidis ATCC 12228 incubated for 24 hrs followed by replating on agar plate and measured after overnight incubation; type: functional; method in brief: as §3

Compound	MIC95 (Escherichia coli [1]; K99, 24 h) [µM]	MIC95 (Escherichia coli [2]; UB1005, 24 h) [µM]	MIC95 (Candida albicans [3]; cgmcc2.2086, 48 h) [µM]	MIC95 (Candida tropicalis; cgmcc2.1975, 48 h) [µM]	MHC10 (Erythrocyte) [µM]	MIC95 (Staphylococcus aureus [4]) [µM]	MIC95 (Escherichia coli [5]) [µM]	viability at up to 64 µM [6] [%]	MIC95 (Staphylococcus aureus [7]; ATCC 29213, 24 h) [µM]	MIC95 [8] [µM]	Stability [9]	selectivity ratio [10]	MIC95 (Staphylococcus aureus [11]; ATCC 25923, 24 h) [µM]	MIC95 (Staphylococcus aureus [12]) [µM]	MIC95 (Escherichia coli [13]) [µM]	MIC95 (Candida albicans [14]; cgmcc2.2086, 48 h) [µM]	MIC95 (Escherichia coli [15]) [µM]	MIC95 (Pseudomonas aeruginosa; ATCC 27853, 24 h) [µM]	MIC95 (Candida albicans [16]; cgmcc2.2086, 48 h) [µM]	MIC95 (Staphylococcus aureus [17]) [µM]	further results
H-AAKIILNPKFR-NH2	> 128	> 128	> 128	> 128	> 128	> 128	> 128	90 to 100	> 128	> 128	Unstable	2	> 128	> 128	> 128	> 128	> 128	> 128	> 128	> 128	–
CC[C@H](C)[C@H](NC(=O)[C@H](CCCCN)NC(=O)[C@H](C)NC(=O)[C@H](C)N)C(=O)N[C@H](C(=O)N[C@@H](CC(C)C)C(=O)N[C@@H](CC(N)=O)C(=O)N1CCC[C@H]1C(=O)N[C@@H](CCCCN)C(=O)N[C@@H](Cc1ccccc1)C(=O)N[C@@H](CCCNC(=N)N)C(=O)N[C@@H](CS)C(=O)N[C@@H](CCCCN)C(=O)N[C@@H](C)C(=O)N[C@@H](C)C(=O)N[C@@H](Cc1ccccc1)C(=O)N[C@@H](CS)C(N)=O)[C@@H](C)CC (H-AAKIILNPKFRCKAAFC-NH2)	32 (≈ 60.6 µg/mL)	64 (≈ 121 µg/mL)	> 128	> 128	32	> 128	> 128	90 to 100	> 128	64 (≈ 121 µg/mL)	Unstable	0.5	64 (≈ 121 µg/mL)	> 128	32	> 128	64	> 128	> 128	> 128	MBC (Escherichia coli [18]): 64 µM (≈ 121 µg/mL); MBC (Salmonella typhimurium): 128 µM (≈ 242 µg/mL)
H-AARIILRNRFR-NH2	16	16	> 128	> 128	> 128	> 128	128	90 to 100	> 128	16	–	9.33	> 128	> 128	32	> 128	128	> 128	> 128	> 128	MBC (Escherichia coli [18]): 32 µM; MBC (Salmonella typhimurium): 64 µM; Activity [9]: 208 to 222 nm
GENTAMICIN	–	–	–	–	–	2	4	–	–	–	–	–	–	4	1	–	1	–	–	1	MBC>99.9 (Staphylococcus aureus [19]): 16 µM; MIC95 (Escherichia coli [1]): 0.5 µM; MBC>99.9 (Escherichia coli [18]): 0.5 µM; MIC95 (Escherichia coli [2]): 0.5 µM; MBC>99.9 [20]: 2 µM; MBC>99.9 (Salmonella typhimurium; Salmonella enterica subsp. enterica serovar Typhimurium): 4 µM; MIC95 (Candida albicans [3]): > 128 µM; MIC95 (Candida tropicalis): > 128 µM; MIC95 (Staphylococcus aureus [7]): 1 µM; MIC95 (Staphylococcus aureus [11]): 1 µM; MIC95 (Candida albicans [14]): > 128 µM; MIC95 (Pseudomonas aeruginosa): 1 µM; MIC95 (Candida albicans [16]): > 128 µM

From ChEMBL document CHEMBL4350958, “Rational Design of Short Peptide Variants by Using Kunitzin-RE, an Amphibian-Derived Bioactivity Peptide, for Acquired Potent Broad-Spectrum Antimicrobial and Improved Therapeutic Potential of Commensalism Coinfection of Pathogens” (J Med Chem, 2019)
